HTR1E antagonist – antagonists of human 5-HT1E serotonin receptor; CHO 5-HT1E Ga15 NFAT-bla reporter, FRET, antagonist; 0.99% of 65,000 active; AID 571; inhibition, % at 6 µM; P28566;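 active means inhibition above a set limit, the mean inhibition across every tested compound plus 3 SD, cut at about 29% in these data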;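 further: signal is the 460 over 535 nm emission ratio of beta-lactamase substrate; 0% = agonist plus DMSO wells and 100% = wells without agonist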
HTR1E agonist – activates the human 5-HT1E serotonin receptor; AID 574; 0.69% of 65,000 active; activation, % at 6 µM; P28566; CHO 5-HT1E Ga15 NFAT-bla reporter, FRET; 0% DMSO wells, 100% control agonist wells;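 active means activation above a set limit, the screen-wide mean activation plus 3 SD, cut at about 8.5% in these data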;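 further: 100% = positive control agonist at 1 µM giving full maximal response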
HTR1A agonist – activates the human 5-HT1a serotonin receptor; 0.56% of 65,000 active; CHO 5-HT1a Ga15 NFAT-bla reporter, FRET ratio; 0% basal, 100% maximal reference agonist; AID 567; activation, % at 10 µM; P08908;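 active means activation above the screen-wide mean activation plus 3 SD, cut at about 19% in these data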;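 further: 0% = DMSO wells and 100% = 5-CT at EC100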
Target sequence (P08908 whole entry, looked up): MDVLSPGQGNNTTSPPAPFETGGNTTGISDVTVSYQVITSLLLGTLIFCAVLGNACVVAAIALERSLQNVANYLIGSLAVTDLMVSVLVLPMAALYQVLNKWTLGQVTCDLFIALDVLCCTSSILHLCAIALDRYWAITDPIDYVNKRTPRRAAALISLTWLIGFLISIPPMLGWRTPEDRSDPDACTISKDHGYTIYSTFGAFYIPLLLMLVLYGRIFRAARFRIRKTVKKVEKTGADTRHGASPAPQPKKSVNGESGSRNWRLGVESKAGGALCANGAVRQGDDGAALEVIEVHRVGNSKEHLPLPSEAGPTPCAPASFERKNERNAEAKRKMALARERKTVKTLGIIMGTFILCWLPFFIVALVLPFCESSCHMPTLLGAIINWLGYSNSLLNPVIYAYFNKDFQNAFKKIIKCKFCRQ
5HT1a antag – antagonists of human 5-HT1a serotonin receptor. CHO 5-HT1a Ga15 NFAT-bla reporter, antagonist mode. inhibition, % at 10 µM. 0.68% of 62,000 active;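 active means inhibition above the mean of all tested compounds plus 3 SD, cut at about 43% in these data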;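 further: receptor stimulated by 5-CT agonist at 100 nM near EC80; beta-lactamase reporter measured by ratiometric fluorescence of a cleavable substrate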
Jurkat viability – reduces viability or proliferation of Jurkat cells; 1.2% of 56,000 active; inhibition, % at 4 µM; Jurkat E6.1 viability, ATP luminescence, 48 h;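 active means inhibition above the mean inhibition of all tested compounds plus 3 SD, cut at about 28% in these data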
HEK293 NFkB inh – lowers PMA/ionomycin-induced NF-kB signal in HEK293 cells; HEK-293 NF-kB luciferase reporter, luminescence; inhibition, % at 3 µM; 0.21% of 62,000 active;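 active means inhibition above the mean of all tested compounds plus 3 SD, cut at about 40% in these data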;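 further: 0% = stimulated DMSO wells and 100% = 10 µM reference inhibitor 5653914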
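Reagent: PMA plus ionomycin mix as NF-kB-activating stimulus. Assay system: NF-kB luciferase reporter HEK-293 cells. Technique: luminescence from luciferase substrate reagent. Incubation: 1 h compound pre-incubation, 16 h PMA/ionomycin at 37 °C. Benchmarks: DMSO only as uninhibited control, 10 µM reference inhibitor as full inhibition. Repeats: tested once.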
Starred values were filed as active, the others as inactive; · = no result given. Compounds with a hit are over-represented: about 3.3% of the library has one in this group of screens.

SMILES	HTR1E antagonist	HTR1E agonist	HTR1A agonist	5HT1a antag	Jurkat viability	HEK293 NFkB inh
O=C(Nc1ccc2c(c1)CCC2)C1CCN(c2c3c(nc4ncnn24)CCC3)CC1	-1	2	1	-1	44*	22
Cc1ccc(OCC(=O)Nc2ccc(N3CCOCC3)cc2)cc1	5	3	-3	-8	5	16
CCOC(=O)C1=C(C)OC(N)=C(C#N)C1c1c(C)nn(-c2ccccc2)c1Cl (configuration not stated)	7	-1	-3	1	·	18
Cn1cccc1C(C(=O)NC1CCCCC1)N(C(=O)Cc1cccs1)c1ccc2c(c1)OCCO2 (configuration not stated)	2	-2	0	9	1	-1
Cc1cc(-c2nsc(=O)o2)c(S(C)(=O)=O)s1	4	-1	-3	2	-1	6
Cc1ccc2c(CC(=O)OC(C)C(=O)NCc3ccc4c(c3)OCO4)coc2c1 (configuration not stated)	-5	-1	-6	-5	-7	18
Cc1ccc(C2/C(=C(\O)c3c(C)nc4ccccn34)C(=O)C(=O)N2CCCN2CCOCC2)o1 (configuration not stated)	9	0	1	17	-9	8
Cn1ncc2c1ncn1c(-c3ccccc3Cl)nnc21	-1	0	-1	8	9	-16
CC(=O)NC(CCS(C)(=O)=O)C(=O)Nc1cc(Cl)ccc1Cl (configuration not stated)	-5	0	120*	9	-3	12
Cc1ccccc1OCc1nc(-c2ccc(NC(=O)c3ccco3)cc2)no1	-13	0	3	0	·	-25
O=C(NCc1ccccc1)N[C@@H](Cc1ccccc1)C(=O)O	13	-2	-1	-4	-1	8
OC(CNCCc1ccc(Cl)cc1)COCc1ccco1 (configuration not stated)	4	9.5*	0	4	4	10
O=S(=O)(c1cccc(Cl)c1)N1CCCC1	3	131*	2	1	·	-4
N#CC1=C(N)Oc2n[nH]c(-c3ccccc3)c2C1c1cccc(OC(=O)N2CCOCC2)c1 (configuration not stated)	14	11*	0	9	5	20
Cc1nc(SCC#N)c2c(C)c(C)sc2n1	35*	2	1	19	4	18
Clc1cccc(-c2cc3nc4c(c(N5CCOCC5)n3n2)CCCC4)c1	17	-1	1	17	·	6
Cc1cc(S(=O)(=O)Nc2ccccc2C)ccc1F	8	0	-1	4	1	9
Cc1ccc(-c2nc(CS(=O)CC(=O)NCCC(C)C)c(C)o2)cc1 (configuration not stated)	-10	0	1	-2	2	11
CCOc1ccc(C2=Nn3c(nnc3-c3ccccn3)SC2)cc1	-3	-2	0	·	·	·
CC(=O)c1ccc(N2CCN(C(=O)c3cc4c(=O)n(C)c5ccccc5c4n3C)CC2)cc1	-3	0	2	-7	0	7
Cc1cc(C(C)(C)C)c(O)c(C)c1CC1=NCCN1	4	76*	81*	·	·	·
Cn1ncc(N)c1C(=O)Nc1cccc(C(F)(F)F)c1	2	-1	45*	-8	1	-6
O=C(O)C1CC=CCC1C(=O)Nc1ccc(S(=O)(=O)N2CCCc3ccccc32)cc1 (configuration not stated)	-6	-2	-4	-4	35*	-55
Cc1ccc(C2c3c(oc4ccccc4c3=O)C(=O)N2c2nnc(C(C)C)s2)o1 (configuration not stated)	32*	2	-1	1	1	8
Cc1ccccc1-n1ncc2c(SCC(=O)NCc3cccs3)ncnc21	4	1	1	4	40*	10
SMILES	HTR1E antagonist	HTR1E agonist	HTR1A agonist	5HT1a antag	Jurkat viability	HEK293 NFkB inh
O=C(Nc1nc2ccc(S(=O)(=O)N3CCCC3)cc2s1)C1CCCCC1	18	2	0	8	93*	10
CC(C(=O)Nc1ccccc1-c1ccccc1)N1CCN(C(=O)c2ccco2)CC1 (configuration not stated)	-8	-1	0	-3	6	7
COc1ccc(C2=Nn3c(nnc3-c3ccccn3)SC2)cc1OC	39*	1	0	·	·	·
COc1ccc(CCNC(=O)c2ccncc2)cc1OC	5	0	2	7	4	4
Cc1cc(NC(=O)CCS(=O)(=O)c2nc(-c3ccccc3)cc(C(F)(F)F)n2)no1	40*	0	1	61*	33*	8
O=C(CSc1c2c(nc3ccc(Cl)cc13)CCCC2)N1CCN(C(=O)c2ccco2)CC1	17	1	-1	34	32	2
Cc1cc(C)n(-c2nc(NCCO)c3c4c(sc3n2)CCCC4)n1	-12	0	45*	-19	9	10
Cc1ccc(N2CCn3c2nc2c3c(=O)n(CCc3ccccc3)c(=O)n2C)cc1	-9	0	-3	-1	0	16
CN(C)Cc1cc(CCNC(=O)c2ccc(Cl)cc2)ccc1O	7	14*	-3	27	12	14
COc1ccc(C(=O)n2c(-c3ccco3)nc3ccccc32)cc1	28	2	-2	35	78*	23
CC(C)N(CCc1ccncc1)C(=O)Nc1ccc(Cl)c(Cl)c1	18	0	-1	18	-2	23
CC1CCN(c2nc3c(c(=O)[nH]c(=O)n3C)n2CCSc2ncccn2)CC1	-10	-1	-5	-6	-3	0
CCn1c(NC(=O)c2cccc(Cn3cc(Cl)cn3)c2)nc2ccccc21	-5	2	-1	16	75*	4
COC(=O)c1ccc(C2C(C(=O)Nc3ccc(C)cc3C)=C(C)Nc3ncnn32)cc1 (configuration not stated)	1	2	-1	8	7	13
Cc1ccc(C)c(N2CCN(CC(=O)Nc3ccc4[nH]c(=O)[nH]c4c3)CC2)c1	-9	23*	0	8	-3	1
O=C(c1ccc(F)cc1)C(CN1CCOCC1)c1ccccc1 (configuration not stated)	51*	0	0	69*	80*	29
Cc1nn(C)c(C)c1S(=O)(=O)N(CC(=O)NCc1cccs1)c1ccc(C(C)C)cc1	-16	1	2	0	-7	5
O=C(c1cc(-c2cccnc2)nc2ccc(Br)cc12)N1CCC2(CC1)OCCO2	4	0	0	-3	-4	-1
O=S(=O)(c1cccc(S(=O)(=O)N2CCCC2)c1)c1cccc(S(=O)(=O)N2CCCC2)c1	-6	-1	-6	-6	-2	12
COC(=O)c1cc(-c2c(C)oc3cc(O)ccc3c2=O)c(C)o1	1	0	51*	0	-7	8

High-throughput results: PubChem, The Scripps Research Institute Molecular Screening Center
